MLL AF4-AF9 inh: inhibitors of human MLL-AF4/AF9 interaction. P42568. AlphaScreen, biotin-AF4 peptide binding to FLAG-AF9. inhibition, % at 10 µM. 350,000 tested, 0.47% active. AID 651704;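 active = every replicate reaching a set inhibition limit, whatever the replicate mean, cut at about 25% in these data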;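 note: 0% = plate neutral control median and 100% = total signal loss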
Target sequence (P42568 whole entry, looked up): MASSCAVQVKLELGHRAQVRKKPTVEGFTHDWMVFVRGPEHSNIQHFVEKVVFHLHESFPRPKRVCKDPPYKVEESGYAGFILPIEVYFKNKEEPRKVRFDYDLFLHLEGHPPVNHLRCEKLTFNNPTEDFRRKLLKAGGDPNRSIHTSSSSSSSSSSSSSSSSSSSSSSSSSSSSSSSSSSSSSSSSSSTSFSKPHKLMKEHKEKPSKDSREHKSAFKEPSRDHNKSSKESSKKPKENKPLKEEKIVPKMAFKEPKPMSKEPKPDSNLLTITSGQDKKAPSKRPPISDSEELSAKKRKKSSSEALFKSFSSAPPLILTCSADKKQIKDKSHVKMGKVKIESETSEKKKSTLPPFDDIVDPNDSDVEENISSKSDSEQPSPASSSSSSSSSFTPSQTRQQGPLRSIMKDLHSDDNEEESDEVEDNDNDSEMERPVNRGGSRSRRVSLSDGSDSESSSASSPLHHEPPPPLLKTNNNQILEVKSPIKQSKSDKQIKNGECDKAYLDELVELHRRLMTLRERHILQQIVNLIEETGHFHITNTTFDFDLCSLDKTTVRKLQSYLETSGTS
RAD54 inh: inhibitors of human RAD54 branch migration | inhibition, % at 10.4 µM | AID 602329 | 360,000 tested, 0.14% active | RAD54 Holliday junction branch migration, FAM/BHQ fluorescence;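 active = mean normalized replicate activity at least 40 and at least half of replicates scoring 40 or more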;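 note: 0% = median of neutral control wells and 100% = median of positive control wells; inhibitors cause a drop in the FAM fluorescence signal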
S100A4 MyoIIA: inhibitors of human S100A4 binding to myosin IIA peptide; P26447; S100A4/TAMRA-MyoIIA peptide fluorescence polarization; inhibition, % at 10.7 µM; 360,000 tested, 0.14% active; AID 652163;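 active = mean inhibition of at least 70% across replicates, with every replicate also reaching that level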
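Assay system: human S100A4 monomer with TAMRA-labelled myosin IIA peptide / Buffer or medium: Calcium-containing HEPES buffer, pH 7.2 / Reagent: TAMRA-labelled myosin IIA heavy-chain peptide probe, 5 nM / Compound: one dose per compound / Timing: polarization read 5 min after assay mix addition, stable 5–60 min / Benchmarks: neutral control DMSO, positive control TFP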
CASP6 VEID inh: caspase-6 (human) enzyme inhibition; P55212; purified caspase-6, Z-VEID-R110 cleavage fluorescence; inhibition, % at 12.5 µM; 350,000 tested, 0.53% active; AID 686996;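 active = mean inhibition across replicates at least about 35%, with every replicate also reaching that limit, limit read from the data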;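 note: 0% = median of neutral control wells and 100% = no fluorescence left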
RAD52 anneal inh: inhibitors of human RAD52 DNA annealing; P43351; recombinant RAD52 DNA annealing, FRET fluorescence; inhibition, % at 18.7 µM; 360,000 tested, 0.46% active;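 active = every replicate showing at least 50% inhibition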
XiGFP reactiv: reactivates the inactive X chromosome in mouse fibroblasts; XiGFP mouse fibroblasts, % GFP-positive cells imaging, 3 d; cells co-treated with 5-aza-dC sensitizer; scaled so ellipticine positive control = 100%; activation, % at 7.58 µM; 360,000 tested, 0.055% active; AID 743238;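 active = mean normalized replicate activation at least 10% and every replicate at or above 10%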;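 note: 0% = median of on-plate neutral control wells and 100% = ellipticine 6 µM median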
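material = 68-5-11 XiGFP fibroblast line | medium = DMEM plus 5-aza-dC sensitizer | schedule = 3 days compound exposure | benchmarks = positive control ellipticine, 6 µM final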
* = called active by the depositor. Sampled rows, rich in hits. Any-hit rate of the full collection: about 1.3%.

`N#C/C(=C\c1ccc2c(c1)OCO2)C(N)=S` gave MLL AF4-AF9 inh -11, RAD54 inh 3, S100A4 MyoIIA -9, CASP6 VEID inh -1, RAD52 anneal inh -7 and XiGFP reactiv 0.
COc1ccc(N=Nc2cc(OC)c(N)cc2OC)cc1 was read as MLL AF4-AF9 inh 32*, RAD54 inh -2, S100A4 MyoIIA -7, CASP6 VEID inh 1, RAD52 anneal inh -8 and XiGFP reactiv 0.
`COc1cccc(CN2C[C@@H]3N[C@H](C2)C3c2ccc(-c3ccccc3C)cc2)c1` (stereo not given in full) gave XiGFP reactiv 0.
For CO[C@H]1CN(C)C(=O)c2cc(NC(=O)c3ccccc3)ccc2OC[C@@H](C)N(C(=O)CN(C)C)C[C@@H]1C the results were MLL AF4-AF9 inh -1, RAD54 inh 2, S100A4 MyoIIA 3, CASP6 VEID inh 0, RAD52 anneal inh 3 and XiGFP reactiv 0.
Screening Cc1noc(C)c1S(=O)(=O)Nc1ccc2c(c1)C(=O)N([C@H](C)CO)C[C@@H](C)[C@@H](CN(C)S(=O)(=O)c1ccc(F)cc1)OCCCC[C@H](C)O2 returned MLL AF4-AF9 inh -1, RAD54 inh 1, S100A4 MyoIIA -19, CASP6 VEID inh 1, RAD52 anneal inh 60* and XiGFP reactiv 0.
`O=C1CC(C(=O)Nc2ccc(Br)cc2)C2(CCCC2)O1` (stereo not given) gave MLL AF4-AF9 inh -1, S100A4 MyoIIA -23, CASP6 VEID inh 39* and RAD52 anneal inh -5.
Screening C[C@@H]1CN([C@H](C)CO)C(=O)c2cc(NC(=O)c3ccncc3)ccc2O[C@@H](C)CCCCO[C@H]1CN(C)Cc1ccc(C(=O)O)cc1 returned MLL AF4-AF9 inh -3, RAD54 inh -6, S100A4 MyoIIA 3, CASP6 VEID inh 0, RAD52 anneal inh 99* and XiGFP reactiv 0.
`CCNC(=S)N1CCN(CCN2C(=O)c3cccc4cccc(c34)C2=O)CC1` gave MLL AF4-AF9 inh -6, RAD54 inh 29, S100A4 MyoIIA -3, CASP6 VEID inh 2, RAD52 anneal inh -16 and XiGFP reactiv 0.
CC(=O)c1ccc(S(=O)(=O)N2CCN(C(=O)c3ccc(-n4cncn4)c([N+](=O)[O-])c3)CC2)cc1 was read as MLL AF4-AF9 inh -11, RAD54 inh 10, S100A4 MyoIIA -1, CASP6 VEID inh 54*, RAD52 anneal inh -2 and XiGFP reactiv 0.
Screening CCCNC(=O)c1ccc2nc(-c3ccccc3)c(-c3ccccc3)nc2c1 returned RAD54 inh -2, S100A4 MyoIIA 10, CASP6 VEID inh 2 and RAD52 anneal inh -10.
Screening CN(C)C(=O)c1cccc(-c2cnc3c(NC=O)cc(-c4ccccc4F)cn23)c1 returned MLL AF4-AF9 inh 2, RAD54 inh 4, S100A4 MyoIIA 1, CASP6 VEID inh 7, RAD52 anneal inh -55 and XiGFP reactiv 0.
`CCN1/C(=C/c2ccc3cc(C)ccc3[n+]2CC)Sc2cc(C)c(C)cc21` gave MLL AF4-AF9 inh 18, S100A4 MyoIIA 11, CASP6 VEID inh -35, RAD52 anneal inh inactive and XiGFP reactiv 162*.
`O=c1nc2s/c(=C\c3ccc(-c4ccccc4[N+](=O)[O-])o3)c(=O)n2nc1-c1ccccc1` gave MLL AF4-AF9 inh 4, S100A4 MyoIIA -8, CASP6 VEID inh 39*, RAD52 anneal inh -43 and XiGFP reactiv 0.
`CN(C)c1ccc(NC(=O)Nc2nc(C(N)C3CCCCC3)cs2)cc1` (stereo not given) gave MLL AF4-AF9 inh 57*, RAD54 inh 6, S100A4 MyoIIA -2, CASP6 VEID inh -1, RAD52 anneal inh 0 and XiGFP reactiv 1.
`COC1=CC(=O)C(C2CC(=O)c3c(O)cc(O)cc3O2)=CC1=O` (stereo not given) gave MLL AF4-AF9 inh -11, S100A4 MyoIIA -5, CASP6 VEID inh 44*, RAD52 anneal inh -12 and XiGFP reactiv 0.
`COc1ccc(Nc2cc(C(=O)NCCCN3CCOCC3)c3ccccc3n2)cc1OC` gave RAD54 inh -4.

From PubChem
